≈ marks a conversion by molar mass, not a printed value.
Experiments:
[1] = Stability in 1:1 MeCN:0.2N aq. HCl assessed as percent remaining at 0.3 mM and 60 degC incubated for 24 hrs by LC/MS analysis; type: physicochemical; conditions: for remaining at 24 h, 300 µM: 1:1 MeCN:0.2N aq; call rule not given here. HCl, read-out: Stability
Summary of the method: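 Compound in 1:1 CH3CN/0.2 N aqueous HCl with furan-2-carboxylic acid (1 eq) as internal standard, heated at 60 °C. Analysed by LC-MS at set time points. Degradation from UV peak area at 254 nm relative to the internal standard.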

[2] = target: T1, Alpha-1A adrenergic receptor (Homo sapiens, UniProt P35348); experiment: Inhibition of alpha1A adrenergic receptor (unknown origin)
T1 sequence (P35348 whole entry): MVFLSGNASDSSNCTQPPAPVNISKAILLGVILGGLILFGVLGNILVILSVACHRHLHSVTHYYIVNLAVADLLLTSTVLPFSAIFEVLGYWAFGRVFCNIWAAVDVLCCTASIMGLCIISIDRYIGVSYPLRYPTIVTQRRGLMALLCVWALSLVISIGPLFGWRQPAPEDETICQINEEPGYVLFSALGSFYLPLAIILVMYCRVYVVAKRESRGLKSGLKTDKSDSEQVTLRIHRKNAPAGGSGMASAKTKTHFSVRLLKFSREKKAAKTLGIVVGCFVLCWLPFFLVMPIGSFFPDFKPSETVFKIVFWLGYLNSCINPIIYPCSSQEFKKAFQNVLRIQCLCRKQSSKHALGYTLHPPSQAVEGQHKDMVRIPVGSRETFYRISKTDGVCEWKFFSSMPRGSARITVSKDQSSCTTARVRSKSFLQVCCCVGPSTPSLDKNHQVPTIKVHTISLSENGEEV

[3] = Metabolic stability in human liver microsomes assessed as percent remaining […] incubated for 1 hr by LC/MS analysis; type: ADME, Microsome
Summary of the method: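 Compound at 10 μM final (from 1 mM DMSO stock) pre-incubated 5 min at 37 °C with NADPH regenerating system in phosphate buffer pH 7.4. Started with human liver microsomes (0.5 mg/mL protein). After 1 h, triplicate aliquots quenched in cold acetonitrile with internal standard. Percent remaining by LC-MS/MS peak-area ratio to internal standard.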

CYP3A4 [4] = target: T2, CYP3A4 (Homo sapiens, UniProt P08684); experiment: Inhibition of CYP3A4 (unknown origin) at 10 uM using DBOMF as substrate measured for each min for 6 mins by fluorescence based assay relative to control; type: ADME; conditions: probe DBOMF
Summary of the method: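 Vivid CYP3A4 Green assay in PBS pH 7.2 with NADP+ regeneration system. Final levels: 5 nM CYP3A4, 2 μM DBOMF substrate, 100 μM NADP+, 10 μM compound. Fluorescence (ex 490/em 520 nm) read every minute for 6 min, four wells per compound.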

HEK293 = experiment: Cytotoxicity against human HEK293 cells assessed as reduction in cell viability incubated for 18 hrs by celltiter-glo assay; conditions: hek293, 18 h
[5] = target: T3, Alpha-1A adrenergic receptor (Homo sapiens) (UniProt P35348); experiment: Binding affinity to alpha1A adrenergic receptor (unknown origin) at 10 uM relative to control
T3 sequence (whole entry): T1 sequence (P35348 whole entry)

[6] = target: Potassium voltage-gated channel subfamily KQT member 2 (Homo sapiens, UniProt O43526); experiment: Inhibition of Kv7.2 in human HEK293 cells incubated for 1 hr by thallium flux assay; type: cell-based
Summary of the method: (§1)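 HEK-293 cells stably expressing KCNQ2 or hERG were plated overnight, then loaded with Thallos AM dye for 1 h at 22 °C. Compounds (10-point, 3-fold dilutions) were added for 5 min, then Tl₂SO₄/K-gluconate stimulus, read at 1 Hz. F/F0 was vehicle-subtracted and initial slopes fit to a four-parameter logistic. Triplicate wells; mean of three independent experiments.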

[7] = target: Voltage-gated potassium channel, KQT; KCNQ2(Kv7.2)/KCNQ3(Kv7.3) (Homo sapiens) (UniProt O43526+O43525); experiment: Inhibition of Kv7.2/7.3 in human tsA201 cells assessed as effect on channel currents at -60 mV holding potential at 1.5 uM by whole cell patch clamp assay relative to control; type: cell-based
CYP3A4 [8] = target: T2, CYP3A4; experiment: Inhibition of CYP3A4 (unknown origin) at 50 uM using DBOMF as substrate measured for each min for 6 mins by fluorescence based assay relative to control; type: ADME; conditions: probe DBOMF
[9] = target: Adrenergic receptor alpha-1 (Homo sapiens) (UniProt P35348+P25100+P35368); experiment: Binding affinity to alpha1 adrenergic receptor (unknown origin) at 10 uM relative to control; type: protein assay
HepG2 = experiment: Cytotoxicity against human HepG2 cells assessed as reduction in cell viability incubated for 18 hrs by celltiter-glo assay; conditions: hepg2, 18 h
[10] = Kinetic solubility in […] % DMSO/water at 3.2 uM to 100 uM incubated for 18 hrs by spectrometry; type: physicochemical; conditions: for solubility kinetic at 18 h: […] DMSO/water, read-out: Kinetic_solubility
[11] = target: Voltage-gated inwardly rectifying potassium channel KCNH2 (Homo sapiens, UniProt Q12809); experiment: Inhibition of ERG in human HEK293 cells incubated for 1 hr by thallium flux assay; type: cell-based; summary of the method: as §1
D(3) dopamine receptor [12] = target: T4, D(3) dopamine receptor (Homo sapiens, UniProt P35462); experiment: Inhibition of D3 receptor (unknown origin)
D(3) dopamine receptor [13] = target: T4, D(3) dopamine receptor; experiment: Binding affinity to D3 receptor (unknown origin) at 10 uM relative to control

Sequence of Potassium voltage-gated channel subfamily KQT member 2 (O43526 whole entry): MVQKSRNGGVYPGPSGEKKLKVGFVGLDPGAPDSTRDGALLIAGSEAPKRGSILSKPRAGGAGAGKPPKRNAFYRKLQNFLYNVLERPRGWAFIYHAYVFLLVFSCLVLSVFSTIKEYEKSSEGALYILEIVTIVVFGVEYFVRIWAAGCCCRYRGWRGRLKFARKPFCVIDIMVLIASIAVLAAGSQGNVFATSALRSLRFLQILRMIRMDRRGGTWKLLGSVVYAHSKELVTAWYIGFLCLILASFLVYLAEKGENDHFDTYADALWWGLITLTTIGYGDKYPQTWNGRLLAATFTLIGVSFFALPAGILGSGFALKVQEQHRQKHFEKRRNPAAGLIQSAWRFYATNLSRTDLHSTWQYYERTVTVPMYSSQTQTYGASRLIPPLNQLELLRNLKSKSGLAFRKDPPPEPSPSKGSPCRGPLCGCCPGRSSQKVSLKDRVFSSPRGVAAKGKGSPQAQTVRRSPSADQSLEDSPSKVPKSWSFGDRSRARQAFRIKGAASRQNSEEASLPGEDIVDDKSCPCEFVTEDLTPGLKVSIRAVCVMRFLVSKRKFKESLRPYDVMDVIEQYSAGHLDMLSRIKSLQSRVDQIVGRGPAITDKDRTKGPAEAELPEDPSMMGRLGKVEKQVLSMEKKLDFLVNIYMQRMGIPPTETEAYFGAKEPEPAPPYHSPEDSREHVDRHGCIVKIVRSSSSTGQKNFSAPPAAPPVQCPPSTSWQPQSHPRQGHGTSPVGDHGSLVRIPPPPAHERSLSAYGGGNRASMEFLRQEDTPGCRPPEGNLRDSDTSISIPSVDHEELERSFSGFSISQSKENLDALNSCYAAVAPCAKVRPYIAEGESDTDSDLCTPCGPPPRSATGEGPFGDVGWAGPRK
T2 sequence (P08684 whole entry): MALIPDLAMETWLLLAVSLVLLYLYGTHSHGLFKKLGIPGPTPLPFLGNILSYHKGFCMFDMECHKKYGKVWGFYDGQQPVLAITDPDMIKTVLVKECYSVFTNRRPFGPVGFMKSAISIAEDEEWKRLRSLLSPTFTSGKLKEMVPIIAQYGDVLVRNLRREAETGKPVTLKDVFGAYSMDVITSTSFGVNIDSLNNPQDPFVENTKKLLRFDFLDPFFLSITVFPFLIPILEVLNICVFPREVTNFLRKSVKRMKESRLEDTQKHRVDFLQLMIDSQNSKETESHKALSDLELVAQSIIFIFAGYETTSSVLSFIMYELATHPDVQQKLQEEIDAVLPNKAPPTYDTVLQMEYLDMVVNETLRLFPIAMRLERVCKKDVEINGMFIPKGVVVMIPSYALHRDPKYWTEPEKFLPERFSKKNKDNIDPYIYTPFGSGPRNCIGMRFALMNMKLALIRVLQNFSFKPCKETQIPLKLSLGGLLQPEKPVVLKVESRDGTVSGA
Sequence of Voltage-gated inwardly rectifying potassium channel KCNH2 (Q12809 whole entry): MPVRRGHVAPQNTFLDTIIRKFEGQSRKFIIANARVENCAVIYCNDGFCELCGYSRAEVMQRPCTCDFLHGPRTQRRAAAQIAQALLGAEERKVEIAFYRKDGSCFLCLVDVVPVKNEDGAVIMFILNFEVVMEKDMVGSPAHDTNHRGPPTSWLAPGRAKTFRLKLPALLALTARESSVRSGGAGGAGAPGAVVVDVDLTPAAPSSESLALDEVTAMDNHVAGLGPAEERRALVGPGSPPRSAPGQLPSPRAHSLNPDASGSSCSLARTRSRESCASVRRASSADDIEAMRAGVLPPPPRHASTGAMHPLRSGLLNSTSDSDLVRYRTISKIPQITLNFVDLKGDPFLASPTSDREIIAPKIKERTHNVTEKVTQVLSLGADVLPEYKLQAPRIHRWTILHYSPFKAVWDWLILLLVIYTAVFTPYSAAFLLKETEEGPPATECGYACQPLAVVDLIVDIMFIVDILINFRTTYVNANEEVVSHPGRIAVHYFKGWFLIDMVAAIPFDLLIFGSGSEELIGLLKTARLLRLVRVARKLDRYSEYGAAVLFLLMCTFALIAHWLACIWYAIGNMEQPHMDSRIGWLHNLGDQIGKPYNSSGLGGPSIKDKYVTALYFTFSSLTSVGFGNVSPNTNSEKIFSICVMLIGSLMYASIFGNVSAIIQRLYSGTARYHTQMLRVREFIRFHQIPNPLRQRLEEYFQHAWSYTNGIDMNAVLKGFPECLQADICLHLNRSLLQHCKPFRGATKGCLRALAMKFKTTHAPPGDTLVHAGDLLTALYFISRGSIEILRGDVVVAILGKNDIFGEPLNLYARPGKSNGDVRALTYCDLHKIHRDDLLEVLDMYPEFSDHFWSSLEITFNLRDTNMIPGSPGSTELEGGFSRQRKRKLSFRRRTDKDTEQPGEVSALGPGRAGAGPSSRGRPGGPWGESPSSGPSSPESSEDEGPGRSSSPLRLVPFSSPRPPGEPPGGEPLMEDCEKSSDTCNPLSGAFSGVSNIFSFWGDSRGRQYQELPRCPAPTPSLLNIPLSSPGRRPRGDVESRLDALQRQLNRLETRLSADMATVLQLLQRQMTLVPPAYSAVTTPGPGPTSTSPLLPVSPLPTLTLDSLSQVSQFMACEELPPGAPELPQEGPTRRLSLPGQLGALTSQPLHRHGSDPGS
T4 sequence (P35462 whole entry): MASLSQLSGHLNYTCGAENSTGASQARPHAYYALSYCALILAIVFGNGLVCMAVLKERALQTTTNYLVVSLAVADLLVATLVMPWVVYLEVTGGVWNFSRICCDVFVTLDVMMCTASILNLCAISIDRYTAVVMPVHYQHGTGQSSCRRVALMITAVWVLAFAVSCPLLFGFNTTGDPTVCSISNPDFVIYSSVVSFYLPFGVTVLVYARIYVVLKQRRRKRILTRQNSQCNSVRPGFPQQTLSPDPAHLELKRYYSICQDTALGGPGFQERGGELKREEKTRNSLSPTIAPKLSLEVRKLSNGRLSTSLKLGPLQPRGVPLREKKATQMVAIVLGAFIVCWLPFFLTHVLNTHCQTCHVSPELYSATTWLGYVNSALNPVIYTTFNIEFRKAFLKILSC
Sequence of Adrenergic receptor alpha-1 (Homo sapiens) (P25100 whole entry, looked up, one chain of several): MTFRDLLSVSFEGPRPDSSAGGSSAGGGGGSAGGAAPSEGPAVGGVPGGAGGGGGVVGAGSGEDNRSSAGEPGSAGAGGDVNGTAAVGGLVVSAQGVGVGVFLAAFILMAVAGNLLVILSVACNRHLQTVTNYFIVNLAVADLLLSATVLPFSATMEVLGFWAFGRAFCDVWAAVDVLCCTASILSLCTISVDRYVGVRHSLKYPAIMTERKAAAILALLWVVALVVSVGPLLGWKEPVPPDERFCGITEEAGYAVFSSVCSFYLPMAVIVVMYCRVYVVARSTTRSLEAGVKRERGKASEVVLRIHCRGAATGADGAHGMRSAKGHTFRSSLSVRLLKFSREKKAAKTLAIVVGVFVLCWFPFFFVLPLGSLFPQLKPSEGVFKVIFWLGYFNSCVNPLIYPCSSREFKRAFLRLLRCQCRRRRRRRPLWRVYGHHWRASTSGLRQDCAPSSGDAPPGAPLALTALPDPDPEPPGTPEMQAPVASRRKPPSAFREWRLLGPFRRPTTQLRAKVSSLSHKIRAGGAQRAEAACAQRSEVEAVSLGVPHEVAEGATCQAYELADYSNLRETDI
Sequence of Adrenergic receptor alpha-1 (Homo sapiens) (P35368 whole entry, looked up, one chain of several): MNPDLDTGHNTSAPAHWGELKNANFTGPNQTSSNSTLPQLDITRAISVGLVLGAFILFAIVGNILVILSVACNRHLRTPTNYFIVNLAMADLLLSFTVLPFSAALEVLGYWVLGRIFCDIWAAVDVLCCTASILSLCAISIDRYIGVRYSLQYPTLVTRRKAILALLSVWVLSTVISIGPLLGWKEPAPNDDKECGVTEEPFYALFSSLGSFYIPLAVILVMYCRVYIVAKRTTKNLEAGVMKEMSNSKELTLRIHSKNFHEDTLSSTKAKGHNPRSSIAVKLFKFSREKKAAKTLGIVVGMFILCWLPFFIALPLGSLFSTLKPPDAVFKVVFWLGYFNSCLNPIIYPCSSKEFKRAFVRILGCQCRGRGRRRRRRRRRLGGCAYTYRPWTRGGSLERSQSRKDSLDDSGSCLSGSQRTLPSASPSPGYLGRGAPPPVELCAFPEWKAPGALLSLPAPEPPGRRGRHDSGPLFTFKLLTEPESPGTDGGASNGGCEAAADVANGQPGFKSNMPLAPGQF

O=C1c2ccccc2C(Cc2ccnc(F)c2)(Cc2ccnc(F)c2)c2ccccc21
Stability ([1]; buffer, 24 h, 300 µM): 83%
Ki [2]: 1.1 to 3.1 µM
Stability [3]: 97%
inhibition at 0.1 h, 10 µM (CYP3A4 [4]): 79%
CC50 (HEK293): 77 µM
Activity [5]: > 30%
IC50 [6]: 0.048 µM
inhibition [7]: 31%
inhibition at 0.1 h, 50 µM (CYP3A4 [8]): 82%
Activity [9]: > 30%
CC50 (HepG2): 132 µM
solubility kinetic at 18 h [10]: 27 µM (≈ 11.1 µg/mL)

Cc1cc(CC2(Cc3ccnc(C)c3)c3ccccc3C(=O)c3ccccc32)ccn1
IC50 [11]: Not Active
IC50 [6]: 0.54 µM
inhibition [7]: 33%
inhibition at 0.1 h, 50 µM (CYP3A4 [8]): 92%

O=C1c2ccccc2C(Cc2ccnc(C(F)(F)F)c2)(Cc2ccnc(C(F)(F)F)c2)c2ccccc21
IC50 [11]: Not Active
IC50 [6]: 5.6 µM
inhibition [7]: 6%
inhibition at 0.1 h, 50 µM (CYP3A4 [8]): 95%

O=C1c2ccccc2C(Cc2ccncc2)(Cc2ccncc2)c2ccccc21
IC50 [6]: 0.055 µM
inhibition [7]: 81%
solubility kinetic at 18 h [10]: 27 µM (≈ 10.2 µg/mL)

O=C1c2ccccc2C(Cc2c(F)cncc2F)(Cc2c(F)cncc2F)c2ccccc21
remaining at 24 h, 300 µM [1]: > 99%
IC50 [6]: 0.2 µM
inhibition [7]: 65%
inhibition at 0.1 h, 50 µM (CYP3A4 [8]): 97%

O=C1c2ccccc2C(Cc2ccnnc2)(Cc2ccnnc2)c2ccccc21
IC50 [11]: Not Active
IC50 [6]: 10 µM
inhibition [7]: 12%
inhibition at 0.1 h, 50 µM (CYP3A4 [8]): 28%

O=C1c2ccccc2C(Cc2ccnnc2)(Cc2c(F)cncc2F)c2ccccc21
remaining at 24 h, 300 µM [1]: > 99%
Stability [3]: 84%
Ki (D(3) dopamine receptor [12]): > 10 µM
inhibition at 0.1 h, 10 µM (CYP3A4 [4]): 90%
CC50 (HEK293): > 150 µM
Activity (D(3) dopamine receptor [13]): > 30%
IC50 [6]: 0.16 µM
inhibition [7]: 73%
Activity [9]: > 30%
CC50 (HepG2): > 150 µM
Kinetic_solubility ([10]; buffer, 18 h, 3.2 µM): 27 µM

— ChEMBL document CHEMBL4406884, “An anthrone-based Kv7.2/7.3 channel blocker with improved properties for the investigation of psychiatric and neurodegenerative disorders” (Bioorg Med Chem Lett, 2019)
